Experimental data: ChEMBL document CHEMBL3808300, “Atropisomer Control in Macrocyclic Factor VIIa Inhibitors” (J Med Chem, 2016)

Assays:
[1] = target: Coagulation factor VII/tissue factor (Homo sapiens, UniProt P08709); assay: Inhibition of recombinant human Tissue factor/factor 7a using S2288 as substrate after 30 to 60 mins; assay type: protein-complex assay
How it was run: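 Enzyme is recombinant human TF/FVIIa complex, assayed at 25 °C. Ki is the mean of two experiments, and the method is the published protocol.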

[2] = target: Coagulation factor XI (Homo sapiens, UniProt P03951); assay: Inhibition of purified human factor 11a after 30 to 60 mins
Coagulation factor XI, sequence (P03951 19-387 limits assumed): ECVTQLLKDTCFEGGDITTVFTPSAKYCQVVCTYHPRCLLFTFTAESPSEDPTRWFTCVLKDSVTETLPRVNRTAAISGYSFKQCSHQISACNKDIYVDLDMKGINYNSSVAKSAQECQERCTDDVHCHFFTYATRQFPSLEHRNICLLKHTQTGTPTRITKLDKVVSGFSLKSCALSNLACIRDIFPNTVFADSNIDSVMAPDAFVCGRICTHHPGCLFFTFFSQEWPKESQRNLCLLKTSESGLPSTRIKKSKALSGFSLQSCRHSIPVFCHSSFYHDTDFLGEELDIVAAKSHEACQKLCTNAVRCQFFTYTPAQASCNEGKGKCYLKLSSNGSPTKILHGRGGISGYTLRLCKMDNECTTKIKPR
Coagulation factor XI, sequence (P03951 388-625 limits assumed): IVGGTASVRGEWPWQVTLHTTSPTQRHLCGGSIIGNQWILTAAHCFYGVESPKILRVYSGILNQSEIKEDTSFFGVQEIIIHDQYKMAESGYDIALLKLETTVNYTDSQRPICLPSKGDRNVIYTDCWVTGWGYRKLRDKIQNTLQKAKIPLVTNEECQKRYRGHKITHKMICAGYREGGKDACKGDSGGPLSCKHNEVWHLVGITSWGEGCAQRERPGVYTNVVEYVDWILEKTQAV
How it was run: (§1)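 Purified human enzyme, run at 25 °C. The reported Ki is the average of two experiments. The full protocol follows a previously published method.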

[3] = target: Coagulation factor X (Homo sapiens, UniProt P00742); assay: Inhibition of purified human factor 10a using S2765 as substrate after 30 to 60 mins; how it was run: as §1
Coagulation factor X, sequence (P00742 41-179 limits assumed): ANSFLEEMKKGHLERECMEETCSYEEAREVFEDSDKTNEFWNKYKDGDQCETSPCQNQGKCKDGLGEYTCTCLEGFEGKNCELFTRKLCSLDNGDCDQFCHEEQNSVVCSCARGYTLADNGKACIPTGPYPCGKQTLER
Coagulation factor X, sequence (P00742 235-488 limits assumed): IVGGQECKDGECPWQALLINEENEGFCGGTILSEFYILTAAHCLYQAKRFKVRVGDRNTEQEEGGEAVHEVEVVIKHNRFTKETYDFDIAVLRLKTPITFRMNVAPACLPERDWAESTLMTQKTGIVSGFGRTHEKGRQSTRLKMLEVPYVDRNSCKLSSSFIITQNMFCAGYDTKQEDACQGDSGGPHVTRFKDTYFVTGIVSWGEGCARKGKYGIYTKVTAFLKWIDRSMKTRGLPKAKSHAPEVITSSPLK

[4] = target: Kallikrein-1 (Homo sapiens, UniProt P06870); assay: Inhibition of purified human tissue kallikrein 1 using H-D-Val-Leu-Arg-AFC as substrate
Kallikrein-1, sequence (P06870 whole entry): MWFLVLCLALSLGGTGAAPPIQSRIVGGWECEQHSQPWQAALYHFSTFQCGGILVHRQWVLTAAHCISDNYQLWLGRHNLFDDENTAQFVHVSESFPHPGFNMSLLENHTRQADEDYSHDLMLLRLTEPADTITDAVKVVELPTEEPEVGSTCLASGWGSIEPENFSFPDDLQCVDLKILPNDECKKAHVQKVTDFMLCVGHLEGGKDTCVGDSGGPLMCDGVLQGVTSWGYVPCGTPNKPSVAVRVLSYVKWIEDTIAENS
How it was run: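 Uses purified human tissue kallikrein 1 at 37 °C. Ki is averaged from two independent experiments. The procedure follows an earlier published protocol.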

[5] = target: Prothrombin (Homo sapiens, UniProt P00734); assay: Inhibition of purified human thrombin after 30 to 60 mins; how it was run: as §1
[6] = target: Trypsin (Homo sapiens, UniProt P07477+P07478+P35030); assay: Inhibition of purified human trypsin after 30 to 60 mins; assay type: protein assay; how it was run: as §1

Coagulation factor VII/tissue factor, sequence (P08709 61-212 limits assumed): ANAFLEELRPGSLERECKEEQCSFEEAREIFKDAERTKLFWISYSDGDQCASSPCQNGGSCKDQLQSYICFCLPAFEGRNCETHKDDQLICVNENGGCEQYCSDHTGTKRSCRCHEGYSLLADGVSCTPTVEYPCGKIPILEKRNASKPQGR
Coagulation factor VII/tissue factor, sequence (P08709 213-466 limits assumed): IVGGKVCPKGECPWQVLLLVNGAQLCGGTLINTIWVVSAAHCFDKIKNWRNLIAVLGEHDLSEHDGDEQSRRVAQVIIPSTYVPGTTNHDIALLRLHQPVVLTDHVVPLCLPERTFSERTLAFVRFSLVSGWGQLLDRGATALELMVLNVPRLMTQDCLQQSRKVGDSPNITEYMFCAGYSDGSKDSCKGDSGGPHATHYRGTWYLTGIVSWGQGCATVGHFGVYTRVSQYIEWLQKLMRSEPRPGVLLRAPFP
Coagulation factor VII/tissue factor, sequence (P13726 33-295 partner limits assumed): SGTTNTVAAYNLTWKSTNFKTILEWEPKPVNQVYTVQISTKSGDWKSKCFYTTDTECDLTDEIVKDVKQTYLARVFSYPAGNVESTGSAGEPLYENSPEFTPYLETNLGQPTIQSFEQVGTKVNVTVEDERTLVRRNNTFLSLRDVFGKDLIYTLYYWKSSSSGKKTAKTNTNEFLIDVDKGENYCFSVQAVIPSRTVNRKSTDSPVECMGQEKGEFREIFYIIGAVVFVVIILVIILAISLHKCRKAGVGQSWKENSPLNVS

Row | SMILES | Ki [1] [µM] | Ki [2] [µM] | Ki [3] [µM] | Ki [4] [µM] | Ki [5] [µM] | Ki [6] [µM]
1 | Cc1cc2ccc1[C@@H](C)COC(=O)Nc1cccc(c1)CNC(=O)[C@H]2Nc1ccc2c(N)nccc2c1 | 4.51 | > 14.2 | > 13.3 | 0.031 | > 11.5 | > 10
2 | C[C@@H]1COC(=O)Nc2cccc(c2)CNC(=O)C(Nc2ccc3c(N)nccc3c2)c2ccc1cc2 (stereo partly drawn) | 1.45 | > 11 | 6.8 | 0.004 | 7.4 | > 6.2
3 | Nc1nccc2cc(NC3C(=O)NCc4cccc(c4)NC(=O)OCCc4ccc3cc4)ccc12 (stereo not drawn) | 0.51 | 5.7 | 0.61 | 0.035 | > 13 | 3.5

Second part, the compound after the results:

Row | Ki [1] [µM] | Ki [2] [µM] | Ki [3] [µM] | Ki [4] [µM] | Ki [5] [µM] | Ki [6] [µM] | SMILES
4 | 0.14 | 9.1 | 4.5 | 0.025 | 4.7 | > 6.2 | C[C@H]1COC(=O)Nc2cccc(c2)CNC(=O)C(Nc2ccc3c(N)nccc3c2)c2ccc1cc2 (stereo partly drawn)
5 |  | 10.8 | 2.6 |  | > 13 |  | CC1COC(=O)Nc2cccc(c2)CNC(=O)C(Nc2ccc3c(N)nccc3c2)c2ccc1cc2 (stereo not drawn)
6 | 0.0014 | > 14.2 | > 13.3 | 0.025 | > 11.5 | > 10 | Cc1cc2ccc1[C@@H](C)COC(=O)Nc1cccc(c1)CNC(=O)[C@@H]2Nc1ccc2c(N)nccc2c1
